From ChEMBL document CHEMBL1127053, “3,4-Dimethyl-4-(3-hydroxyphenyl)piperidines: opioid antagonists with potent anorectant activity” (J Med Chem, 1993)

How the values were obtained:
[1] = biological target: Kappa-type opioid receptor (Mus musculus) (UniProt P33534); assay: Antagonist activity towards U50 488 induced kappa opioid receptor by mouse writhing assay at 2.5 mg/kg subcutaneously; format: functional, organism-based; set-up: dose 2.5 mg/kg
Procedure, shortened: (§1)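 Mouse acetic acid writhing: 0.6% acetic acid ip, writhes counted for 10 min starting 5 min after injection. 5 mice/point, ≥5 doses varied 2-fold, each mouse used once. AD50 = antagonist dose reducing agonist-induced writhing inhibition to 50%.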

Rattus norvegicus [2] = assay: Tested for concentration required to reduce the food consumption by 20 % subcutaneously; format: functional
Procedure, shortened: (§2)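 Obese Zucker rats, 3-4 months old, trained to eat only 8 am-4 pm. Groups of 4 (2 male, 2 female), with one saline control group daily. Compound in saline with 10% DMSO, given sc on 3 consecutive days, typical doses 5.0-0.08 mg/kg (0.02-20 in some cases). Intake measured over the first 4 h. ED20 from regression of the linear portion of the dose-response curve.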

[3] = biological target: Kappa-type opioid receptor (Rattus norvegicus) (UniProt P34975); assay: Antagonism of bremazocine induced kappa receptor diuresis in rats at a concentration of 0.08 mg/kg subcutaneously; format: functional, organism-based; set-up: dose 0.08 mg/kg
Kappa-type opioid receptor (Rattus norvegicus), sequence (P34975 whole entry): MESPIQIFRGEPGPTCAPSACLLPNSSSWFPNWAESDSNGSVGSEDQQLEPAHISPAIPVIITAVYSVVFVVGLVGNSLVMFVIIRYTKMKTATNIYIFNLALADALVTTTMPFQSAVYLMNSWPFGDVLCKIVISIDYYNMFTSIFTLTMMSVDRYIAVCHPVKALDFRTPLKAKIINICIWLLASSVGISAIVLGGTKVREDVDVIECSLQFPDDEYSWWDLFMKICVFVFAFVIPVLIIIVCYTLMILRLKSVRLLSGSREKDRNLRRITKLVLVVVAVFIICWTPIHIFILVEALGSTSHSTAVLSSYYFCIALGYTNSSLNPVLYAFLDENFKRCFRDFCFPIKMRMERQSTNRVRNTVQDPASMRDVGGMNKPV
Procedure, shortened: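 Male Long-Evans hooded rats (350-500 g), reused no more than twice weekly. Bremazocine 0.08 mg/kg sc, test antagonist sc on the opposite side without delay. Rats housed in metabolism cages; urine volume recorded at 2 and 5 h. 3 rats/dose, doses varied 2-fold. AD50 = dose reducing cumulative 5-h induced urination by 50%.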

[4] = biological target: Mu-type opioid receptor (Mus musculus) (UniProt P42866); assay: Antagonistic activity towards morphine induced mu-opioid receptor by mouse writhing assay at 1.25 mg/kg subcutaneously; format: functional, organism-based; set-up: dose 1.25 mg/kg
Mu-type opioid receptor (Mus musculus), sequence (P42866 whole entry): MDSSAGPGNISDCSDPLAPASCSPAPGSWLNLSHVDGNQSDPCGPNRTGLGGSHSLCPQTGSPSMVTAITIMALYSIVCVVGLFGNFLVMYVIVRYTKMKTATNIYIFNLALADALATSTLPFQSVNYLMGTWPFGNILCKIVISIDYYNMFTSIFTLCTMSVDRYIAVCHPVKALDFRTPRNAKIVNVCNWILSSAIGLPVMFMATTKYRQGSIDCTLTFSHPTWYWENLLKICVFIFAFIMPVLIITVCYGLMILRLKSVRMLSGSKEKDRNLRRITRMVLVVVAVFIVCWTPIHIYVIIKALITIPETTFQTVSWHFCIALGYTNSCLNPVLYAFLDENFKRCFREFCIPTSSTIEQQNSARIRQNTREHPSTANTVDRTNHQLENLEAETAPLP
Procedure, shortened: as §1, with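 “injection. Agonist (morphine 1.25 mg/kg or U50,488 2.5 mg/kg) and antagonist given sc 20 min before acid.” for “injection.”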

[5] = biological target: Kappa-type opioid receptor (Cavia porcellus, UniProt P41144); assay: Binding affinity towards kappa opioid receptor by displacement of [3H]EKC in guinea pig cortical tissue
Kappa-type opioid receptor, sequence (P41144 whole entry): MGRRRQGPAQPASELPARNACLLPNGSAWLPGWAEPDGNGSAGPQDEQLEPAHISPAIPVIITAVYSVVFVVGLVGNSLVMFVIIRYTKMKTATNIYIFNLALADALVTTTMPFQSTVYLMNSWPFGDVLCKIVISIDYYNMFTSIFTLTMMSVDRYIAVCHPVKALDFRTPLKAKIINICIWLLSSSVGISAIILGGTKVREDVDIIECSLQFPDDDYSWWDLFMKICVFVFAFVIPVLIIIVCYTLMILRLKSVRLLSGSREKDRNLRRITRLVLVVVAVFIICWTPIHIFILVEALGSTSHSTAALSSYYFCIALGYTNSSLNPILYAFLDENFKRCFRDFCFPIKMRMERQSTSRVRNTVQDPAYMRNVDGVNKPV
Procedure, shortened: (§3)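 Radioligand displacement. Kappa: [3H]EKC, guinea pig cortex, with fentanyl and DADL added to block mu/delta binding. Delta: [3H]DADL, rat brain homogenate.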

Mu-type opioid receptor = Mu-type opioid receptor (Rattus norvegicus, UniProt P33535); assay: Binding affinity towards mu-opioid receptor by the displacement of [3H]Nal in rat brain homogenates; format: tissue-based
Mu-type opioid receptor, sequence (P33535 whole entry): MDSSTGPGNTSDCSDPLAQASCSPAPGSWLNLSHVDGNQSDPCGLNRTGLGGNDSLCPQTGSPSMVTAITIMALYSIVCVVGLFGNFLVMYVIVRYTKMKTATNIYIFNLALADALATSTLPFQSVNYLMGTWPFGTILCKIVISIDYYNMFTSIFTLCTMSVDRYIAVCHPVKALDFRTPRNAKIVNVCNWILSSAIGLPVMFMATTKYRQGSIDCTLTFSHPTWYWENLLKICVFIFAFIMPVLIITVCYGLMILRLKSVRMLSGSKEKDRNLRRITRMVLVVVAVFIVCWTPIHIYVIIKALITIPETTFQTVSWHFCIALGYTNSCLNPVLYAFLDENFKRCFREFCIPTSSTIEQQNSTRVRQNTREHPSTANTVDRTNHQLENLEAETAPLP

[6] = biological target: Kappa-type opioid receptor (Cavia porcellus) (UniProt P41144); assay: Binding affinity towards kappa-opioid receptor by displacement of [3H]EKC in guinea pig cortical tissue at 100 nM
Kappa-type opioid receptor (Cavia porcellus), sequence (P41144 whole entry): as the sequence (P41144 whole entry) above
Procedure, shortened: (§4)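 [3H]EKC binding to guinea pig cortical tissue, with fentanyl and DADL present to block mu and delta sites. Percent displacement measured at 10 and 100 nM test compound, run in triplicate.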

[7] = biological target: Kappa-type opioid receptor (Cavia porcellus) (UniProt P41144); assay: Binding affinity towards kappa-opioid receptor by displacement of [3H]EKC in guinea pig cortical tissue at 10 nM; procedure, shortened: as §4
Rattus norvegicus [8] = assay: Tested for concentration required to reduce the food consumption by 20 % subcutaneously; The maximum effect achievedwas approximately 20% and not dose related; format: functional; conditions: sc; procedure, shortened: as §2
Rattus norvegicus [9] = assay: Tested for concentration required to reduce the food consumption by 20 % subcutaneously; effect on feeding was minimal and not dose related; format: functional; conditions: sc; procedure, shortened: as §2
[10] = biological target: Delta-type opioid receptor (Rattus norvegicus, UniProt P33533); assay: Binding affinity towards delta-opioid receptor by displacement of [3H]DADL in rat brain homogenates; format: tissue-based; procedure, shortened: as §3
Delta-type opioid receptor, sequence (P33533 whole entry): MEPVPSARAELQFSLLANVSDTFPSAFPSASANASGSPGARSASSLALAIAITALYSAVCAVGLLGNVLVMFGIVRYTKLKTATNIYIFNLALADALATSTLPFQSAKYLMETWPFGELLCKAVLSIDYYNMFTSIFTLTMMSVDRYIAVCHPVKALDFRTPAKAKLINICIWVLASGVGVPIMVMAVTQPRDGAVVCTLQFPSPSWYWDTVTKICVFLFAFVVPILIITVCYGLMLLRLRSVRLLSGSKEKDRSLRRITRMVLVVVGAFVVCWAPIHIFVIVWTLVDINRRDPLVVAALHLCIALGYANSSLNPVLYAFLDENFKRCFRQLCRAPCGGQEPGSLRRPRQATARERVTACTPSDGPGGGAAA

[11] = Rattus norvegicus, sc, read-out: ED50

Kappa-type opioid receptor (Mus musculus), sequence (P33534 whole entry): as the sequence (P34975 whole entry) above, with E11D, A17S, P51S, V308A counted along it

SMILES | AD50 [1] | ED50 (Rattus norvegicus [2]; [11]) | AD50 [3] | AD50 [4] | Ki [5] | Ki (Mu-type opioid receptor) | other results
C[C@H]1CN(C)CC[C@@]1(C)c1cccc(O)c1 | > 5 mg/kg | 4.1 mg/kg | > 5 mg/kg |  |  |  | 
C[C@H]1CN(CCC(O)C2CCCCC2)CC[C@@]1(C)c1cccc(O)c1 (some centres not stated) | 0.14 mg/kg | 0.05 mg/kg | 0.49 mg/kg | 0.07 mg/kg | 4.8 nM | 0.29 nM | 
C[C@H]1CN(CCCc2cccs2)CC[C@@]1(C)c1cccc(O)c1 (stereo in doubt; 41) [listing 1 of 2 here] |  |  | 1.18 mg/kg |  |  |  | 
C[C@@H]1CN(CC[C@H](O)C2CCCCC2)CC[C@]1(C)c1cccc(O)c1 | 0.24 mg/kg | 0.11 mg/kg | 1.6 mg/kg | 0.13 mg/kg | 6.5 nM |  | 
C[C@H]1CN(CCCc2cccs2)CC[C@@]1(C)c1cccc(O)c1 (stereo in doubt; 29) [listing 1 of 2 here] |  |  | 1 mg/kg | 0.22 mg/kg |  |  | 
C[C@@H]1CN(CCCc2cccs2)CC[C@]1(C)c1cccc(O)c1 | 0.65 mg/kg | 0.4 mg/kg | 1.66 mg/kg | 0.24 mg/kg |  |  | 
C[C@H]1CN(CCC2C=CCC2)CC[C@@]1(C)c1cccc(O)c1 (some centres not stated) | 0.12 mg/kg | 0.44 mg/kg | 1.4 mg/kg | 0.11 mg/kg | 1 nM | 12 nM | 
C[C@H]1CN(CCCc2ccccc2)CC[C@@]1(C)c1cccc(O)c1 | 5.3 mg/kg | 1.3 mg/kg |  |  |  |  | 
C[C@H]1CN(CCCC2CCCC2)CC[C@@]1(C)c1cccc(O)c1 | 0.13 mg/kg | 1.2 mg/kg | 0.79 mg/kg | 0.12 mg/kg | 3.4 nM | 0.37 nM | 
CCCCCN1CC[C@@](C)(c2cccc(O)c2)[C@@H](C)C1 | 0.6 mg/kg | 3.8 mg/kg |  |  |  |  | Displacement [6]: 78%; Displacement [7]: 44%
CC(C)CCN1CC[C@@](C)(c2cccc(O)c2)[C@@H](C)C1 | 0.62 mg/kg | > 20 mg/kg | 4.5 mg/kg | 0.87 mg/kg | 70 nM | 32 nM | 
CC(C)C(O)CCN1CC[C@@](C)(c2cccc(O)c2)[C@@H](C)C1 (some centres not stated) | 0.35 mg/kg | 0.65 mg/kg | 0.17 mg/kg | 0.14 mg/kg | 6.9 nM | 2.6 nM | 
O=C1CC[C@@]2(O)[C@H]3Cc4ccc(O)c5c4[C@@]2(CCN3CC2CC2)[C@H]1O5 [NALTREXONE] |  |  |  |  |  |  | ED50 (Rattus norvegicus [8]): 1.7 mg/kg
CC(C)CCCCN1CC[C@@](C)(c2cccc(O)c2)[C@@H](C)C1 (stereo in doubt; 39) [listing 1 of 2 here] | 0.22 mg/kg |  | 1.31 mg/kg | 0.08 mg/kg |  |  | 
CCCCCCN1CC[C@@](C)(c2cccc(O)c2)[C@@H](C)C1 (stereo in doubt; 37) [listing 1 of 2 here] | 0.22 mg/kg |  | 0.86 mg/kg | 0.26 mg/kg |  |  | 
C[C@H]1CN(CC2CCCCC2)CC[C@@]1(C)c1cccc(O)c1 | 0.47 mg/kg | > 20 mg/kg | 4.6 mg/kg | 1.1 mg/kg | 29 nM | 17 nM | 
C[C@H]1CN(CCC(O)C2CCCC2)CC[C@@]1(C)c1cccc(O)c1 (some centres not stated) | 0.08 mg/kg | 0.09 mg/kg | 0.99 mg/kg | 0.04 mg/kg | 5.5 nM | 0.41 nM | 
C=C(C)CCCN1CC[C@@](C)(c2cccc(O)c2)[C@@H](C)C1 | 0.095 mg/kg | 0.29 mg/kg | 0.39 mg/kg | 0.077 mg/kg | 21 nM | 0.17 nM | 
CC(C)CCCCN1CC[C@@](C)(c2cccc(O)c2)[C@@H](C)C1 (stereo in doubt; 21) [listing 1 of 2 here] |  |  |  |  | 5.9 nM | 0.46 nM | ED50 (Rattus norvegicus [2]): 0.06 mg/kg
CC(C)CCCCN1CC[C@@](C)(c2cccc(O)c2)[C@@H](C)C1 (stereo in doubt; 39) [listing 2 of 2 here] |  |  |  |  | 1.91 nM | 0.89 nM | ED50 (Rattus norvegicus [2]): 0.14 mg/kg

SMILES | AD50 [1] | ED50 (Rattus norvegicus [2]; [11]) | AD50 [3] | AD50 [4] | Ki [5] | Ki (Mu-type opioid receptor) | other results
C[C@H]1CN(CCCc2ccsc2)CC[C@@]1(C)c1cccc(O)c1 | 0.24 mg/kg | 0.06 mg/kg | 1.9 mg/kg | 0.12 mg/kg |  |  | 
C[C@H]1CN(CC[C@@H](O)C2CCCCC2)CC[C@@]1(C)c1cccc(O)c1 | 0.36 mg/kg | 0.16 mg/kg | 1.1 mg/kg | 0.03 mg/kg | 11.4 nM | 2.4 nM | 
C[C@H]1CN(CCC2CCCCC2)CC[C@@]1(C)c1cccc(O)c1 | 0.12 mg/kg | 3.6 mg/kg | 0.69 mg/kg | 0.1 mg/kg | 2.3 nM | 0.65 nM | 
C[C@H]1CN(CCCc2cccs2)CC[C@@]1(C)c1cccc(O)c1 (stereo in doubt; 29) [listing 2 of 2 here] |  | 0.07 mg/kg |  |  |  |  | 
CC(C)CCCCN1CC[C@@](C)(c2cccc(O)c2)[C@@H](C)C1 (stereo in doubt; 21) [listing 2 of 2 here] | 0.24 mg/kg |  | 0.39 mg/kg | 0.58 mg/kg |  |  | 
CCCCCCN1CC[C@](C)(c2cccc(O)c2)[C@H](C)C1 | 0.29 mg/kg | 1.17 mg/kg | 1.34 mg/kg | 0.21 mg/kg |  | 5.61 nM | 
C=CCN1CC[C@]23c4c5ccc(O)c4O[C@H]2C(=O)CC[C@@]3(O)[C@H]1C5 [NALOXONE] |  | 1.2 mg/kg |  |  |  |  | 
C[C@H]1CN(CCCC2CCCCC2)CC[C@@]1(C)c1cccc(O)c1 | 0.19 mg/kg | 0.12 mg/kg | 1 mg/kg | 0.35 mg/kg | 2.3 nM | 0.49 nM | 
C[C@@H]1CN(CC[C@@H](O)C2CCCCC2)CC[C@]1(C)c1cccc(O)c1 | 0.52 mg/kg |  | 5.2 mg/kg | 0.52 mg/kg | 14.3 nM | 2.2 nM | ED50 (Rattus norvegicus [9]): > 1.25 mg/kg
CCCCCCN1CC[C@@](C)(c2cccc(O)c2)[C@@H](C)C1 (stereo in doubt; 16) |  |  |  |  |  |  | ED50 (Rattus norvegicus [2]): 0.51 mg/kg
C[C@H]1CN(CCC(O)c2ccccc2)CC[C@@]1(C)c1cccc(O)c1 (some centres not stated) | 0.92 mg/kg | 0.5 mg/kg | 2.5 mg/kg | 0.05 mg/kg |  | 1 nM | 
CC(C)CCCN1CC[C@@](C)(c2cccc(O)c2)[C@@H](C)C1 | 0.073 mg/kg | 2.1 mg/kg | 0.39 mg/kg | 0.11 mg/kg | 9.6 nM | 0.29 nM | 
CC(C)CCCCN1CC[C@](C)(c2cccc(O)c2)[C@H](C)C1 | 0.89 mg/kg | 0.14 mg/kg | 4.75 mg/kg | 0.35 mg/kg | 3.04 nM | 1.36 nM | 
C[C@H]1CN(CCC(O)c2cccs2)CC[C@@]1(C)c1cccc(O)c1 (some centres not stated) |  | 0.07 mg/kg |  |  |  |  | 
CCCCCCN1CC[C@@](C)(c2cccc(O)c2)[C@@H](C)C1 (stereo in doubt; 37) [listing 2 of 2 here] |  |  |  |  |  | 1.1 nM | ED50 (Rattus norvegicus [2]): 0.19 mg/kg
CCCCCCCN1CC[C@@](C)(c2cccc(O)c2)[C@@H](C)C1 | > 0.64 mg/kg | 0.4 mg/kg | 3.3 mg/kg | 0.21 mg/kg |  |  | Displacement [6]: 87%; Displacement [7]: 57%
C=C1CC[C@@]2(O)[C@H]3Cc4ccc(O)c5c4[C@@]2(CCN3CC2CC2)[C@H]1O5 | 0.14 mg/kg | 1.5 mg/kg | 0.99 mg/kg | 0.02 mg/kg | 2 nM | 0.29 nM | Ki [10]: 3.4 nM
C[C@H]1CN(CCC2CCCC2)CC[C@@]1(C)c1cccc(O)c1 | 0.22 mg/kg | 0.34 mg/kg | 0.67 mg/kg | 0.14 mg/kg | 7.2 nM | 2.3 nM | 
C[C@H]1CN(CCCc2cccs2)CC[C@@]1(C)c1cccc(O)c1 (stereo in doubt; 41) [listing 2 of 2 here] |  |  |  |  |  |  | Ki [10]: 10.3 nM; ED50 (Rattus norvegicus [2]): 0.11 mg/kg
C[C@H]1CN(CCC(=O)C2CCCCC2)CC[C@@]1(C)c1cccc(O)c1 | 0.26 mg/kg | 0.13 mg/kg |  | 0.12 mg/kg | 3.9 nM | 0.34 nM | 
